Assay results taken from ChEMBL document CHEMBL1132299, “Phosphinic pseudo-tripeptides as potent inhibitors of matrix metalloproteinases: a structure-activity study” (J Med Chem, 1999).

Key:
Matrilysin = target: T1, Matrilysin (Homo sapiens, UniProt P09237); experiment: Inhibition of Matrix metalloprotease-7 Matrilysin
T1 sequence (P09237 whole entry): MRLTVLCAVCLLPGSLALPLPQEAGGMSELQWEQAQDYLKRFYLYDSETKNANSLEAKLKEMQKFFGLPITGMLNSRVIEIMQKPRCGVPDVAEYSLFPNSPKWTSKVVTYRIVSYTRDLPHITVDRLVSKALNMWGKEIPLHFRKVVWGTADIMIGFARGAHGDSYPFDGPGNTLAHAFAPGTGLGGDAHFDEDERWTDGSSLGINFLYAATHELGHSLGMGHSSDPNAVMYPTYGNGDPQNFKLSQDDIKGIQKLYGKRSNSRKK
Outline: (§1)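 Catalytic domains of human MMP-14 and MMP-7 were expressed in E. coli BL21 DE3 pLysS. Buffer 50 mM Tris/HCl pH 6.8, 10 mM CaCl2, 25 °C; 0.2–5 nM enzyme; 6 µM Mca-Pro-Leu-Gly-Leu-Dpa-Ala-Arg-NH2 read by fluorescence (ex 340, em 400 nm) for 30 min. Km: MMP-14 21, MMP-7 67 µM. Five inhibitor concentrations in triplicate; Ki by Horovitz–Levitski method.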

[1] = target: 72 kDa type IV collagenase (Homo sapiens, UniProt P08253); experiment: Binding affinity against matrix metalloprotease-2 (gelatinase-A).
Outline: (§2)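 Full-length human pro-MMP-2, -9 and -8 were expressed in NSO myeloma cells and activated with 4-aminophenylmercuric acetate just before use. Run at 25 °C in 50 mM Tris/HCl pH 6.8, 10 mM CaCl2, with 0.2–5 nM enzyme and 6 µM Mca-Pro-Leu-Gly-Leu-Dpa-Ala-Arg-NH2; fluorescence 340/400 nm, 30 min. Km: MMP-2 49, MMP-9 14, MMP-8 61 µM. Triplicate, five inhibitor levels; Ki by Horovitz–Levitski.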

Interstitial collagenase = target: T2, Interstitial collagenase (Homo sapiens, UniProt P03956); experiment: Inhibition of matrix metalloprotease-1
T2 sequence (P03956 whole entry): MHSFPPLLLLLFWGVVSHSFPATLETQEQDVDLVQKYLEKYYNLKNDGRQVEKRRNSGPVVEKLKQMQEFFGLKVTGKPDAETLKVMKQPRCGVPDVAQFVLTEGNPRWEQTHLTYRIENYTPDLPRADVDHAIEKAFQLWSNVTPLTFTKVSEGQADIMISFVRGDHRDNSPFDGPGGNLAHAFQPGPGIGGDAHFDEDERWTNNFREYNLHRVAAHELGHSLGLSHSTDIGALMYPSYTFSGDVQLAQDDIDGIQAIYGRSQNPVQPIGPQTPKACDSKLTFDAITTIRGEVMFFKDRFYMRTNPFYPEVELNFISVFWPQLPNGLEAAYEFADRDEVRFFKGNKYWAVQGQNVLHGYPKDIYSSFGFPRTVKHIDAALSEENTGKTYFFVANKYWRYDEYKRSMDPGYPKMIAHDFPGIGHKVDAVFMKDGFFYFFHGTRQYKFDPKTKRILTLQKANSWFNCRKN
Outline: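 Human full-length pro-MMP-1 was expressed in NSO myeloma cells and activated just before use with trypsin (10 µg/mL, 25 min, 25 °C), then BPTI (100 µg/mL). Assay: 50 mM Tris/HCl pH 6.8, 10 mM CaCl2, 25 °C, 0.2–5 nM enzyme, 6 µM Mca-Pro-Leu-Gly-Leu-Dpa-Ala-Arg-NH2, fluorescence 340/400 nm over 30 min. Km 100 µM. Triplicate inhibition at five concentrations (20–80% range) gave Ki by the Horovitz–Levitski method.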

Neutrophil collagenase = Neutrophil collagenase (Homo sapiens, UniProt P22894); experiment: Inhibition of matrix metalloprotease-8; outline: as §2
[2] = target: Matrix metalloproteinase-9 (Homo sapiens, UniProt P14780); experiment: Binding affinity against matrix metalloprotease-9 (gelatinase-B).; outline: as §2
Stromelysin-3 = target: T3, Stromelysin-3 (Mus musculus, UniProt Q02853); experiment: Binding affinity against matrix metalloprotease-11.
T3 sequence (Q02853 whole entry): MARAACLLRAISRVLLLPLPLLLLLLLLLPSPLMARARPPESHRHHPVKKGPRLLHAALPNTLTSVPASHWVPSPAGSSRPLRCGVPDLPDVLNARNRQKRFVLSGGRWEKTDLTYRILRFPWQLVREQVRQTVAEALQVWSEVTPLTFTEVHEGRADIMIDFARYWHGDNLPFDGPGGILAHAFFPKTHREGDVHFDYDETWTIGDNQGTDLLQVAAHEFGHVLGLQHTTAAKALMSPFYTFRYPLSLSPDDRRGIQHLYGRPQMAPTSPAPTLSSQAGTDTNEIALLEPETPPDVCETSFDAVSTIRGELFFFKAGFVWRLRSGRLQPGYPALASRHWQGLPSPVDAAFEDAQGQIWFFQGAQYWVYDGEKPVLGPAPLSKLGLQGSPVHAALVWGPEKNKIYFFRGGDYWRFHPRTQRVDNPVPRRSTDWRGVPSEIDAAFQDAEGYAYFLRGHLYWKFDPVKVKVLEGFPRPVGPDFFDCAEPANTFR
Outline: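 Mouse MMP-11 catalytic domain from E. coli BL21 DE3 pLysS, assayed in stirred quartz cuvettes in 50 mM Tris/HCl pH 6.8, 10 mM CaCl2 at 25 °C. Substrate was Mca-Pro-Leu-Ala-Cys(OMeBn)-Trp-Ala-Arg-Dpa-NH2 (Km 0.2 µM), with fluorescence read-out. Percent inhibition was measured in triplicate at five concentrations (20–80% range), and Ki was derived by the Horovitz–Levitski method.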

[3] = target: Matrix metalloproteinase-14 (Homo sapiens, UniProt P50281); experiment: Binding affinity against matrix metalloprotease-14 MTI-MMP.; outline: as §1

Sequence of Matrix metalloproteinase-9 (P14780 whole entry): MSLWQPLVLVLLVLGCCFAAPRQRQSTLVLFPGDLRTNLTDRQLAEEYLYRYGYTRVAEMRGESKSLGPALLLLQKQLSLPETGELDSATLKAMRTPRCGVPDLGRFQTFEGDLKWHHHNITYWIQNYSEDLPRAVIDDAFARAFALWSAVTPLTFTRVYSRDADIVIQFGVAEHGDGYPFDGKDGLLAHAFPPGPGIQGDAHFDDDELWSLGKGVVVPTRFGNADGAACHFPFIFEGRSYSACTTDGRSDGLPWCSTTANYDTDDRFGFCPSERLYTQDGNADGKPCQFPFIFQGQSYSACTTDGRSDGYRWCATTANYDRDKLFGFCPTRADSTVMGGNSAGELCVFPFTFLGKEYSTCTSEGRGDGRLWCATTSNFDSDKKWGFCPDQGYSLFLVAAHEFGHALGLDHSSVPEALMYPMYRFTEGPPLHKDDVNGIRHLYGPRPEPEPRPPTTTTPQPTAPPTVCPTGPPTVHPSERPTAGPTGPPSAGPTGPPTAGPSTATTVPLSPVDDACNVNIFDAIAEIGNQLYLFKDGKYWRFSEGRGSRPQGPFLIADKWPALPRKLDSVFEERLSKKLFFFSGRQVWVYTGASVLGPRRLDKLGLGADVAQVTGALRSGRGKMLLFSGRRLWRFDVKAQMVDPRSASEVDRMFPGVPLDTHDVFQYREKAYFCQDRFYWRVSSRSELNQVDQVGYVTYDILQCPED
Sequence of Neutrophil collagenase (P22894 whole entry): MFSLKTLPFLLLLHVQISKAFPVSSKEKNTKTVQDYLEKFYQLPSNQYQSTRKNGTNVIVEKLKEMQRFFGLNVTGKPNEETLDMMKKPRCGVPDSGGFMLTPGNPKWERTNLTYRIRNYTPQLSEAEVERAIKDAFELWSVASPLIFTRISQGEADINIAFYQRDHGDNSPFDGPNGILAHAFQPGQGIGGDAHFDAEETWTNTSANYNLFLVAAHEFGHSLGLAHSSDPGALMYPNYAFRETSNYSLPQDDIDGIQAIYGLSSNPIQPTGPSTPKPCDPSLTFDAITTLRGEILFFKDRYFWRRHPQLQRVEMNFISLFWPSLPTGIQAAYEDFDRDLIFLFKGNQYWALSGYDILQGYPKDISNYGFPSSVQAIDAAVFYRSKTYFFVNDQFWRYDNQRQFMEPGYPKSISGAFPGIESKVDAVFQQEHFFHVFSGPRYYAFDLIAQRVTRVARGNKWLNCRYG
Sequence of 72 kDa type IV collagenase (P08253 whole entry): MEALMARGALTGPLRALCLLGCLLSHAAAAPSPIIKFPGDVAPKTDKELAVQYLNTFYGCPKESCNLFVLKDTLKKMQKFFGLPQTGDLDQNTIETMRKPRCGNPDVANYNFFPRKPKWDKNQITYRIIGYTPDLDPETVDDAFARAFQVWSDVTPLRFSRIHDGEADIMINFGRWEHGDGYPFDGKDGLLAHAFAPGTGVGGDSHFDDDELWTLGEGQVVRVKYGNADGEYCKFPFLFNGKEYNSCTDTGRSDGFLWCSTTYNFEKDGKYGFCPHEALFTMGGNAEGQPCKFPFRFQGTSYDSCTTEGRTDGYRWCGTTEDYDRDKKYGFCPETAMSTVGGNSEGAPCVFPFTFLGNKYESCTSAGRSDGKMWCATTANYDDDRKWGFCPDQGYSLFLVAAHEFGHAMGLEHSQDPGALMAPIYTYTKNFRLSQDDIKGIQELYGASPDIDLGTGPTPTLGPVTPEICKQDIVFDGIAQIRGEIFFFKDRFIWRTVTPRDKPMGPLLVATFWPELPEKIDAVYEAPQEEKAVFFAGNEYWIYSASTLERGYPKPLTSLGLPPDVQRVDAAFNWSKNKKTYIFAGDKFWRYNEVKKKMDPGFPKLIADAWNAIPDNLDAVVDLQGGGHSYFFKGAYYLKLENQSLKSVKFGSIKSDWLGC

Ki (Matrilysin): 370 nM
Ki [1]: 19 nM
Ki (Interstitial collagenase): 340 nM
Ki (Neutrophil collagenase): 5 nM
Ki [2]: 13 nM
Ki (Stromelysin-3): 4.2 nM
Ki [3]: 60 nM
Compound: NC(=O)C(Cc1c[nH]c2ccccc12)NC(=O)C(CCCc1ccccc1)CP(=O)(O)C(Cc1ccccc1)NC(=O)c1ccc2ccccc2n1 (configuration not stated)
